In brackets after ≈: the same amount, converted by molar mass.
How the values were obtained:
Format in all cases: functional
[1] = system: Mycobacterium tuberculosis; assay: In vitro activity against Mycobacterium. tuberculosis (strain type-BUR)at pH 5.8; settings: Mycobacterium tuberculosis; read-out: MIC
[2] = system: Mycobacterium tuberculosis; assay: In vitro activity against Mycobacterium. tuberculosis (strain type-H37Rv) at pH 5.8; settings: Mycobacterium tuberculosis; read-out: MIC
[3] = system: Mycobacterium tuberculosis; assay: In vitro activity against Mycobacterium strain ING (Mycobacterium tuberculosis)
How it was run: (§1)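 Agar dilution in compartmented plates of Middlebrook 7H10 agar with 10% OADC, adjusted to pH 5.8 or pH 6.6. Twofold compound dilutions spanned 200–3.12 µg/mL. Plates were made 24–48 h ahead and held at 4 °C. MIC (µg/mL) was the lowest concentration giving 99% (2 log) growth inhibition.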

[4] = system: Mycobacterium tuberculosis; assay: In vitro activity against Mycobacterium strain DUB (Mycobacterium tuberculosis); settings: Mycobacterium tuberculosis; read-out: MIC
[5] = system: Mycobacterium tuberculosis; assay: In vitro activity against Mycobacterium strain BAK (Mycobacterium tuberculosis); settings: Mycobacterium tuberculosis; read-out: MIC
[6] = system: Mycobacterium kansasii; assay: In vitro activity against Mycobacterium. kansasii (strain type-SWK)at pH 5.8
How it was run: (§2)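 Pyrazinamide-resistant isolate SWK tested on Middlebrook 7H10 agar plus 10% OADC adjusted to pH 5.8. Compartmented plates hold 2-fold dilutions from 200 to 3.12 µg/mL, prepared 24–48 h before use and kept at 4 °C, with a drug-free compartment. Incubation was 37 °C for 4 weeks. MIC is the lowest level causing 99% (2 log) growth inhibition.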

[7] = system: Mycobacterium tuberculosis; assay: In vitro activity against Mycobacterium strain LEL (Mycobacterium tuberculosis)
[8] = system: Mycobacterium tuberculosis; assay: In vitro activity against Mycobacterium strain DOU (Mycobacterium tuberculosis); how it was run: as §1
[9] = system: Mycobacterium kansasii; assay: In vitro activity against Mycobacterium strain SWK (Mycobacterium kansasii)
How it was run: (§3)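 Agar dilution MIC against pyrazinamide-resistant clinical isolates on Middlebrook 7H10 agar with 10% OADC at pH 5.8 or pH 6.6. Serial 2-fold dilutions span 200–3.12 µg/mL in compartmented plates made 24–48 h ahead and stored at 4 °C. Each isolate has a drug-free control. Plates were incubated at 37 °C for 4 weeks. MIC is the lowest concentration giving 99% (2 log) growth inhibition.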

[10] = system: Mycobacterium tuberculosis; assay: In vitro activity against Mycobacterium strain ATCC 35828 (Mycobacterium tuberculosis); how it was run: as §1
[11] = system: Mycobacterium tuberculosis; assay: In vitro activity against Mycobacterium strain DOL (Mycobacterium tuberculosis)
[12] = system: Mycobacterium tuberculosis; assay: In vitro activity against Mycobacterium strain MCQ (Mycobacterium tuberculosis); how it was run: as §1
[13] = system: Mycobacterium tuberculosis; assay: In vitro activity against Mycobacterium strain WOO (Mycobacterium tuberculosis); how it was run: as §1
[14] = system: Mycobacterium tuberculosis; assay: In vitro activity against Mycobacterium strain BUR (Mycobacterium tuberculosis); how it was run: as §1
[15] = system: Mycobacterium tuberculosis; assay: In vitro activity against Mycobacterium. tuberculosis (strain type-ATCC 35828)at pH 5.8
How it was run: (§4)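 Middlebrook 7H10 agar plus 10% OADC at pH 5.8 in compartmented plates, with serial twofold dilutions from 200 to 3.12 µg/mL. Plates were prepared 24–48 h before use and stored at 4 °C. A drug-free compartment was included per isolate. Incubation was 37 °C for 4 weeks. MIC was the lowest level producing 99% (2 log) inhibition of growth.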

[16] = system: Mycobacterium tuberculosis; assay: In vitro activity against Mycobacterium strain CES (Mycobacterium tuberculosis); how it was run: as §1
[17] = system: Mycobacterium tuberculosis; assay: In vitro activity against Mycobacterium. tuberculosis (strain type-ATCC 35828) at pH 6.6
How it was run: (§5)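 Twofold serial dilutions (200–3.12 µg/mL) in 7H10 agar with 10% OADC enrichment at pH 6.6, in compartmented plates. Plates were stored at 4 °C and used within 24–48 h. A no-drug compartment served as control for each isolate. Plates were incubated for 4 weeks at 37 °C. MIC was the lowest concentration giving 99% (2 log) growth inhibition.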

[18] = system: Mycobacterium kansasii; assay: In vitro activity against Mycobacterium. kansasii (strain type-SWK) pH 6.6
How it was run: (§6)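 MIC for pyrazinamide-resistant isolate SWK by agar dilution in Middlebrook 7H10 with 10% OADC at pH 6.6. Serial 2-fold dilutions run 200–3.12 µg/mL in compartmented plates prepared 24–48 h in advance and stored at 4 °C. A drug-free control is included. Plates were held at 37 °C for 4 weeks. The endpoint is 99% (2 log) inhibition of growth.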

[19] = system: Mycobacterium tuberculosis; assay: (§7) In vitro activity against Mycobacterium. tuberculosis (strain type-H37Rv) at pH 6.6; how it was run: as §5
[20] = system: Mycobacterium tuberculosis; assay: In vitro activity against Mycobacterium strain GLA (Mycobacterium tuberculosis); settings: Mycobacterium tuberculosis; read-out: MIC
[21] = system: Mycobacterium tuberculosis; assay: In vitro activity against Mycobacterium strain SMA (Mycobacterium tuberculosis)
[22] = system: Mycobacterium kansasii; assay: In vitro activity against Mycobacterium strain SCH (Mycobacterium kansasii); how it was run: as §3
[23] = system: Mycobacterium tuberculosis; assay: In vitro activity against Mycobacterium. tuberculosis (strain type-ATCC 35828)at pH 6.6; how it was run: as §5
[24] = system: Mycobacterium tuberculosis; assay: In vitro activity against Mycobacterium. tuberculosis (strain type-BUR)at pH 6.6; how it was run: as §5
[25] = system: Mycobacterium kansasii; assay: In vitro activity against Mycobacterium. kansasii (strain type-SWK) […]
[26] = system: Mycobacterium kansasii; assay: In vitro activity against Mycobacterium. kansasii (strain type-SWK).at pH 6.6; how it was run: as §6
[27] = system: Mycobacterium kansasii; assay: In vitro activity against Mycobacterium. kansasii (strain type-SWK).at pH 5.8; how it was run: as §2
[28] = system: Mycobacterium tuberculosis; assay: as §7; settings: Mycobacterium tuberculosis; read-out: MIC
[29] = system: Mycobacterium tuberculosis; assay: In vitro inhibitory activity against Mycobacterium tuberculosis (strain type-ATCC 35828) at pH 6.6; how it was run: as §5
[30] = system: Mycobacterium tuberculosis; assay: In vitro inhibitory activity against Mycobacterium tuberculosis (strain type-H37Rv) at pH 5.8; how it was run: as §4
[31] = system: Mycobacterium kansasii; assay: In vitro inhibitory activity against Mycobacterium kansasii (strain type-SWK) at pH 5.8; how it was run: as §2
[32] = system: Mycobacterium tuberculosis; assay: In vitro inhibitory activity against Mycobacterium tuberculosis (strain type-ATCC 35828) at pH 5.8; how it was run: as §4
[33] = system: Mycobacterium tuberculosis; assay: In vitro inhibitory activity against Mycobacterium tuberculosis (strain type-BUR) at pH 5.8; how it was run: as §4
[34] = system: Mycobacterium tuberculosis; assay: In vitro inhibitory activity against Mycobacterium tuberculosis (strain type-BUR) at pH 6.6; how it was run: as §5
[35] = system: Mycobacterium kansasii; assay: In vitro inhibitory activity against Mycobacterium kansasii (strain type-SWK) at pH 6.6; how it was run: as §6
[36] = system: Mycobacterium tuberculosis; assay: In vitro inhibitory activity against Mycobacterium tuberculosis (strain type-H37Rv) at pH 6.6; settings: Mycobacterium tuberculosis; read-out: MIC
[37] = system: Mycobacterium kansasii; assay: In vitro inhibitory activity against Mycobacterium kansasii (strain type-SWK) pH 6.6; how it was run: as §6
[38] = system: Mycobacterium tuberculosis; assay: In vitro activity against Mycobacterium tuberculosis (strain type-BUR) at pH 5.8; how it was run: as §4
[39] = system: Mycobacterium tuberculosis; assay: In vitro inhibitory activity against Mycobacterium tuberculosis (strain type-ATCC 35828) pH 6.6; how it was run: as §5
[40] = system: Mycobacterium kansasii; assay: In vitro inhibitory activity against Mycobacterium kansasii (strain type-SWK)at pH 5.8; how it was run: as §2
[41] = system: Mycobacterium tuberculosis; assay: In vitro inhibitory activity against Mycobacterium tuberculosis (strain type-ATCC 35828)at pH 5.8; how it was run: as §4
[42] = Mycobacterium tuberculosis, read-out: MIC

O=C(OCC(F)(F)F)c1cnccn1
MIC [1]: 25 µg/mL (≈ 121 µM) | MIC [2]: 25 µg/mL (≈ 121 µM) | MIC [3]: 25 µg/mL (≈ 121 µM) | MIC [4]: 25 µg/mL (≈ 121 µM) | MIC [5]: 25 µg/mL (≈ 121 µM) | MIC [6]: 100 µg/mL (≈ 485 µM) | MIC [7]: 50 µg/mL (≈ 243 µM) | MIC [8]: 100 µg/mL (≈ 485 µM) | MIC [9]: 200 µg/mL (≈ 970 µM) | MIC [10]: 25 µg/mL (≈ 121 µM) | MIC [11]: 25 µg/mL (≈ 121 µM) | MIC [12]: 25 µg/mL (≈ 121 µM) | MIC [13]: 25 µg/mL (≈ 121 µM) | MIC [14]: 25 µg/mL (≈ 121 µM) | MIC [15]: 25 µg/mL (≈ 121 µM) | MIC [16]: 12.5 µg/mL (≈ 60.6 µM) | MIC [17]: > 200 µg/mL | MIC [18]: > 200 µg/mL | MIC [19]: 100 µg/mL (≈ 485 µM) | MIC [20]: 12.5 µg/mL (≈ 60.6 µM) | MIC [21]: 25 µg/mL (≈ 121 µM) | MIC [22]: 25 µg/mL (≈ 121 µM)

CC(C)(C)c1ccc(OC(=O)c2cnccn2)cc1
MIC [1]: 25 µg/mL (≈ 97.5 µM) | MIC [23]: 25 µg/mL (≈ 97.5 µM) | MIC [24]: 50 µg/mL (≈ 195 µM) | MIC [6]: 25 µg/mL (≈ 97.5 µM) | MIC [15]: 25 µg/mL (≈ 97.5 µM)

O=C(OCCCl)c1cnccn1
MIC [25]: 25 µg/mL (≈ 134 µM) | MIC [1]: 6.25 µg/mL (≈ 33.5 µM) | MIC [15]: 25 µg/mL (≈ 134 µM)

O=C(OCCBr)c1cnccn1
MIC [26]: > 200 µg/mL | MIC [23]: > 200 µg/mL | MIC [24]: > 200 µg/mL

O=C(Oc1ccc([N+](=O)[O-])cc1)c1cnccn1
MIC [26]: 200 µg/mL (≈ 816 µM) | MIC [1]: 12.5 µg/mL (≈ 51 µM) | MIC [2]: 12.5 µg/mL (≈ 51 µM) | MIC [27]: 25 µg/mL (≈ 102 µM) | MIC [28]: 50 µg/mL (≈ 204 µM) | MIC [23]: 200 µg/mL (≈ 816 µM) | MIC [15]: 25 µg/mL (≈ 102 µM)

O=C(O)c1cnccn1 [PYRAZINOIC ACID]
MIC [29]: > 200 µg/mL | MIC [30]: 50 µg/mL (≈ 403 µM) | MIC [31]: > 200 µg/mL | MIC [32]: 100 µg/mL (≈ 806 µM) | MIC [33]: 50 µg/mL (≈ 403 µM) | MIC [34]: > 200 µg/mL | MIC [35]: > 200 µg/mL | MIC [36]: 200 µg/mL (≈ 1610 µM)

CN(C)CCOC(=O)c1cnccn1
MIC [37]: > 200 µg/mL | MIC [3]: 25 µg/mL (≈ 128 µM) | MIC [38]: 25 µg/mL (≈ 128 µM) | MIC [30]: 12.5 µg/mL (≈ 64 µM) | MIC [39]: > 200 µg/mL | MIC [4]: 25 µg/mL (≈ 128 µM) | MIC [5]: 25 µg/mL (≈ 128 µM) | MIC [7, 42]: 25 µg/mL (≈ 128 µM) | MIC [40]: 200 µg/mL (≈ 1020 µM) | MIC [8]: 25 µg/mL (≈ 128 µM) | MIC [9]: 100 µg/mL (≈ 512 µM) | MIC [10]: 50 µg/mL (≈ 256 µM) | MIC [11, 42]: 12.5 µg/mL (≈ 64 µM) | MIC [41]: 25 µg/mL (≈ 128 µM) | MIC [12]: 25 µg/mL (≈ 128 µM) | MIC [13]: 25 µg/mL (≈ 128 µM) | MIC [14]: 25 µg/mL (≈ 128 µM) | MIC [16]: 25 µg/mL (≈ 128 µM) | MIC [36]: 100 µg/mL (≈ 512 µM) | MIC [20]: 25 µg/mL (≈ 128 µM) | MIC [21, 42]: 25 µg/mL (≈ 128 µM) | MIC [22]: 50 µg/mL (≈ 256 µM)

Reference: ChEMBL document CHEMBL1125418, “Antimycobacterial activity of a series of pyrazinoic acid esters” (1992)
